Source: ChEMBL document CHEMBL1154048, “Design, synthesis and pharmacological evaluation of new 1-[3-(4-arylpiperazin-1-yl)-2-hydroxy-propyl]-3,3-diphenylpyrrolidin-2-one derivatives with antiarrhythmic, antihypertensive, and alpha-adrenolytic activity” (Eur J Med Chem, 2009)
The source made the active and inactive calls.

How the values were obtained:
Rattus norvegicus [1] = assay: Hypotensive activity in Wistar rat assessed as reduction in methoxamine-induced pressure response at 5 mg/kg; assay type: functional, organism-based; set-up: dose 5 mg/kg
Method in brief: (§1)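 In anaesthetized rats, pressor responses were evoked by i.v. epinephrine, norepinephrine or methoxamine. Blood pressure was recorded through a heparin-saline-filled cannula in the carotid artery.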

Rattus norvegicus [2] = assay: Antiarrhythmic activity against adrenaline-induced arrhythmia in rat assessed as reduction in supraventricular extrasystole at 5 mg/kg, iv administered 15 mins before adrenaline challenge; assay type: functional, organism-based; set-up: dose 5 mg/kg; conditions: Heart
Method in brief: (§2)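 Rats anaesthetized with thiopental 60 mg/kg ip were dosed i.v. 15 min before an i.v. adrenaline challenge. Cardiac rhythm disturbances (bradycardia, extrasystoles, bigeminy, blocks) were recorded for 15 min after adrenaline and compared with controls.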

Rattus norvegicus [3] = assay: Antiarrhythmic activity against adrenaline-induced arrhythmia in iv dosed rat assessed as inhibition of cardiac rhythm disturbance administered 15 mins before adrenaline challenge; assay type: functional; conditions: Heart
Method in brief: (§3)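 Rats anaesthetized with thiopental 60 mg/kg ip received the compound i.v. 15 min before an i.v. adrenaline challenge. Rhythm disturbances were recorded for 15 min after adrenaline. Activity was defined as absence of premature beats and inhibition of disturbances versus controls. ED50 values, with confidence limits, were derived by Litchfield–Wilcoxon from three groups of six animals.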

Rattus norvegicus [4] = assay: Hypotensive activity in Wistar rat assessed as reduction in norepinephrine-induced blood pressure response at 5 mg/kg; assay type: functional, organism-based; set-up: dose 5 mg/kg; method in brief: as §1
Rattus norvegicus [5] = assay: Hypotensive activity in Wistar rat assessed as reduction in epinephrine-induced blood pressure response at 5 mg/kg; assay type: functional, organism-based; set-up: dose 5 mg/kg; method in brief: as §1
[6] = biological target: T1, Adrenergic receptor alpha-2 (Rattus norvegicus, UniProt P22086+P19328+P22909); assay: Displacement of [3H]clonidine from alpha2 adrenergic receptor in rat cerebral cortex by liquid scintillation counting; assay type: tissue-based
T1 sequence (P22086 whole entry): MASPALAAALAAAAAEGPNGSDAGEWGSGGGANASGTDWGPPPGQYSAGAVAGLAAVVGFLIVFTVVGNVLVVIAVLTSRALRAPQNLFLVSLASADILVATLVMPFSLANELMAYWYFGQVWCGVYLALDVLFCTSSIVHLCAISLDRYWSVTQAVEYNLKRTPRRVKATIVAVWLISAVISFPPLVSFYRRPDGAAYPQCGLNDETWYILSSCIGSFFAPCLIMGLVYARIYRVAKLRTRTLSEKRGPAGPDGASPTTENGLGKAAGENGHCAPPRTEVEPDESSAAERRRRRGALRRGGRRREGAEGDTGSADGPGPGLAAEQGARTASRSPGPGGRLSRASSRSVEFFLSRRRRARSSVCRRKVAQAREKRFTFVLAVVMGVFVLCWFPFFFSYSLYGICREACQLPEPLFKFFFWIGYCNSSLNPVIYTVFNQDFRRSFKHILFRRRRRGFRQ
T1 sequence (P19328 whole entry): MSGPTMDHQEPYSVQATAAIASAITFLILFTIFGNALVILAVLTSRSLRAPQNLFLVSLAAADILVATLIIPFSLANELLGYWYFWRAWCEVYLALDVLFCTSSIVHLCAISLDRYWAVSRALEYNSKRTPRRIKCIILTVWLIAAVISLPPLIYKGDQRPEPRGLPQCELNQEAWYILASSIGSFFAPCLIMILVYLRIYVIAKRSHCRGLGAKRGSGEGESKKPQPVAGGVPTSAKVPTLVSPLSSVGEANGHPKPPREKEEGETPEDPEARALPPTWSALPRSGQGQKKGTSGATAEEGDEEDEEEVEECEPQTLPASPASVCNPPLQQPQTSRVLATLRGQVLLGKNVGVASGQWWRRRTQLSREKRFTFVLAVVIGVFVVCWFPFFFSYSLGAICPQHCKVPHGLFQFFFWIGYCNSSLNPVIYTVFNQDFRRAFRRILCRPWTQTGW
T1 sequence (P22909 whole entry): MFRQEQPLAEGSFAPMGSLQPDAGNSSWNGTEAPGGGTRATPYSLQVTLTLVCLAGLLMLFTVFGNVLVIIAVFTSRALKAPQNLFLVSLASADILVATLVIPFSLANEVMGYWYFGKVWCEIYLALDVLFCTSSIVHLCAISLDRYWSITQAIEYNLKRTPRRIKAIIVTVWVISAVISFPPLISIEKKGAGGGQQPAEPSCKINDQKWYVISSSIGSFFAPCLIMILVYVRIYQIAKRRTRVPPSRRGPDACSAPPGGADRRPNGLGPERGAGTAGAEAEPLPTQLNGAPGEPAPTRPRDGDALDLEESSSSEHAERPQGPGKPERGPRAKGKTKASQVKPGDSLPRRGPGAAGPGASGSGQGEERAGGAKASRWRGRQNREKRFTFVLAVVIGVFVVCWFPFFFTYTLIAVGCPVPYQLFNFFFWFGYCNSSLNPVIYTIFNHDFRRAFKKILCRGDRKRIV
Method in brief: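 Rat cerebral cortex membranes were prepared in ice-cold 50 mM Tris–HCl pH 7.6 (20 000 × g, 20 min, 0–4 °C, washed twice). They were incubated with [3H]clonidine 2 nM and seven to eight compound concentrations (10^-11–10^-4 M), with excess unlabelled clonidine defining nonspecific binding. Samples were glass-fiber filtered and counted by liquid scintillation, in duplicate. Ki was calculated by Cheng–Prusoff.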

Rattus norvegicus [7] = assay: Antiarrhythmic activity against adrenaline-induced arrhythmia in rat assessed as reduction in reflex bradycardia at 5 mg/kg, iv administered 15 mins before adrenaline challenge; assay type: functional, organism-based; set-up: dose 5 mg/kg; conditions: Heart; method in brief: as §2
Rattus norvegicus [8] = assay: Antiarrhythmic activity against adrenaline-induced arrhythmia in rat assessed as reduction in cardiac block at 5 mg/kg, iv administered 15 mins before adrenaline challenge; assay type: functional, organism-based; set-up: dose 5 mg/kg; conditions: Heart; method in brief: as §2
Rattus norvegicus [9] = assay: Antiarrhythmic activity against adrenaline-induced arrhythmia in rat assessed as reduction in ventricular extrasystole at 5 mg/kg, iv administered 15 mins before adrenaline challenge; assay type: functional, organism-based; set-up: dose 5 mg/kg; conditions: Heart; method in brief: as §2
Rattus norvegicus [10] = assay: Antiarrhythmic activity against adrenaline-induced arrhythmia in rat assessed as reduction in bigeminy at 5 mg/kg, iv administered 15 mins before adrenaline challenge; assay type: functional, organism-based; set-up: dose 5 mg/kg; conditions: Heart; method in brief: as §2
Rattus norvegicus [11] = assay: Antiarrhythmic activity against adrenaline-induced arrhythmia in iv dosed rat assessed as reduction in mortality rate administered 15 mins before adrenaline challenge; assay type: functional, organism-based; conditions: Heart; method in brief: as §3
Rattus norvegicus [12] = species: Rattus norvegicus; assay: Hypotensive activity in Wistar rat assessed as reduction in norepinephrine-induced systolic blood pressure response; assay type: functional, organism-based; conditions: Artery; method in brief: as §1
Rattus norvegicus [13] = assay: Antiarrhythmic activity against adrenaline-induced arrhythmia in iv dosed rat assessed as reduction in bigeminy administered 15 mins before adrenaline challenge; assay type: functional, organism-based; conditions: Heart; method in brief: as §3
Rattus norvegicus [14] = assay: Antiarrhythmic activity against adrenaline-induced arrhythmia in iv dosed rat assessed as reduction in ventricular extrasystole administered 15 mins before adrenaline challenge; assay type: functional, organism-based; conditions: Heart; method in brief: as §3
Rattus norvegicus [15] = species: Rattus norvegicus; assay: Hypotensive activity in Wistar rat assessed as reduction in methoxamine-induced systolic blood pressure response; assay type: functional, organism-based; conditions: Artery; method in brief: as §1
Rattus norvegicus [16] = assay: Antiarrhythmic activity against adrenaline-induced arrhythmia in iv dosed rat assessed as reduction in supraventricular extrasystole administered 15 mins before adrenaline challenge; assay type: functional, organism-based; conditions: Heart; method in brief: as §3
Rattus norvegicus [17] = species: Rattus norvegicus; assay: Hypotensive activity in Wistar rat assessed as reduction in epinephrine-induced systolic blood pressure response; assay type: functional, organism-based; conditions: Artery; method in brief: as §1
Guinea pig spleen α1B = Guinea pig spleen α1B (Cavia porcellus, UniProt H0WBQ9); assay: Antagonist activity at Alpha-1B adrenoceptor in guinea pig spleen assessed as inhibition of noradrenaline-induced contraction after 30 mins; assay type: functional, tissue-based; conditions: read-out: pA2 (converted)
Method in brief: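 Guinea-pig spleen strips equilibrated 100 min with repeated noradrenaline stimulation and washout. Two cumulative noradrenaline concentration–response curves were run 60 min apart, before and after a 30 min antagonist incubation, with propranolol present throughout to block β-adrenoceptors. Contraction was expressed as % of the first-curve maximum. EC50 was fitted by non-linear regression, and Schild analysis of concentration ratios gave pA2. n ≥ 5.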

Row | SMILES | Activity (Rattus norvegicus [1]) | Activity (Rattus norvegicus [2]) | ED50 (Rattus norvegicus [3]) | Activity (Rattus norvegicus [4]) | Activity (Rattus norvegicus [5]) | pKi [6] | Activity (Rattus norvegicus [7]) | Activity (Rattus norvegicus [8]) | Activity (Rattus norvegicus [9]) | Activity (Rattus norvegicus [10]) | Activity (Rattus norvegicus [11]) | Activity (Rattus norvegicus [12]) | Activity (Rattus norvegicus [13]) | Activity (Rattus norvegicus [14]) | Activity (Rattus norvegicus [15]) | Activity (Rattus norvegicus [16]) | Activity (Rattus norvegicus [17]) | Kb (Guinea pig spleen α1B)
1 | Cc1ccccc1N1CCN(CC(O)CN2CCC(c3ccccc3)(c3ccccc3)C2=O)CC1.Cl.Cl (centres undefined) | Active | Active | 1.4 mg/kg | Active | Active | 6.51 | Active | Active | Active | Active | Active |  |  |  |  |  |  | 
2 | Cl.Cl.O=C1N(CC(O)CN2CCN(c3ccccc3C(F)(F)F)CC2)CCC1(c1ccccc1)c1ccccc1 (centres undefined) |  |  | 3.9 mg/kg |  |  | 5.29 |  |  |  |  | Active | inactive | Active | Active | inactive | Active | inactive | 
3 | CCOc1ccccc1N1CCN(CC(O)CN2CCC(c3ccccc3)(c3ccccc3)C2=O)CC1.Cl.Cl (centres undefined) | Active | Active | 1.1 mg/kg | Active | Active | 6.38 | Active | Active | Active | Active | Active |  |  |  |  |  |  | 281 nM
4 | COc1ccccc1N1CCN(CC(O)CN2CCC(c3ccccc3)(c3ccccc3)C2=O)CC1.Cl.Cl (centres undefined) | Active |  | 2.05 mg/kg | Active | Active | 6.68 |  |  |  |  | Active |  | Active | Active |  | Active |  | 
5 | Cl.Cl.O=C1N(CC(O)CN2CCN(c3ccccc3)CC2)CCC1(c1ccccc1)c1ccccc1 (centres undefined) | Active |  | 1.9 mg/kg | Active | Active | 6.64 |  |  |  |  | Active |  | Active | Active |  | Active |  | 
6 | COc1ccc(N2CCN(CC(O)CN3CCC(c4ccccc4)(c4ccccc4)C3=O)CC2)cc1.Cl.Cl (centres undefined) |  |  |  |  |  | 6 |  |  |  |  |  | inactive |  |  | inactive |  | inactive | 
